Results of several laboratories.
Compare with care: the assays were run in different laboratories.
Target: MAP kinase-activated protein kinase 5 (MAPKAPK5, Homo sapiens, UniProt Q8IW41)

Structure (SMILES) | read-out | action | technique | concentration | endpoint | result
Cc1cc(-n2nc(Cc3cc(F)cc(C(F)(F)F)c3)nc2C)ccc1C(N)=O | cell-free assay |  | competition with immobilised ligand | 1 µM | remaining binding | 100%
CCCS(=O)(=O)Nc1ccc(F)c(C(=O)c2c[nH]c3ncc(-c4ccc(Cl)cc4)cc23)c1F | enzyme activity | inhibitor |  | 1 µM | inhibition | < 10%
O=C1CCc2cc(Nc3cc(OC4CCOCC4)c([N+](=O)[O-])cc3Cl)ccc2N1 | cell-free assay |  | competition with immobilised ligand | 1 µM | remaining binding | 78%
O=C(Nc1cnn(-c2csc(C(=O)NC3COC3)c2)c1)Nc1ccccc1Cl | enzyme activity | inhibitor |  | 5 µM | remaining activity | 92.8%
Cc1ccc(C(=O)NCc2ccsc2)cc1C#Cc1cn(C(C)C)c2ncnc(N)c12 | enzyme activity | inhibitor |  | 1 µM | activity vs control | 92%
CC1=C(C#N)C(c2ccc3c(c2)c(NC(=O)c2ccccc2C)nn3C)C(C#N)=C(C)N1 | cell-free assay |  | competition with immobilised ligand | 1 µM | remaining binding | 100%
COc1cc(/C=C/C(=O)CC(=O)/C=C/c2ccc(O)c(OC)c2)ccc1O | enzyme activity | inhibitor |  | 1 µM | activity vs control | 101%
CC(C)(C)c1nc2c(s1)c1nc(N)ncc1c1ccc(NS(=O)(=O)c3c(F)cccc3F)c(F)c12 | enzyme activity | inhibitor | radiometric | 1 µM | remaining activity | 83%
Oc1ccc(-c2nc(-c3ccncc3)c(-c3ccc(F)cc3)[nH]2)cc1 | cell-free assay |  |  | 0.5 µM | remaining signal | 102%
CNCc1ccc(-c2cc(-c3nc(-c4ccc(S(=O)(=O)C(C)C)cc4)cnc3N)on2)cc1 | enzyme activity | inhibitor |  | 0.4 µM | inhibition | 0%
CN1CC(Oc2cnc(C#N)cc2-c2ccn3nc(NC(=O)C4CC4)cc3c2)C1 | enzyme activity | inhibitor |  | 1 µM | inhibition | -14%
Cc1nc(C2CCN(C(=O)c3ccc(OC(F)(F)F)cc3N)CC2)c2ncc(N3CCN(C)CC3)cc2n1 | cell-free assay |  | competition with immobilised ligand | 1 µM | remaining binding | 94%
N#CCCc1ccc2c(c1)-c1[nH]c3ccc([N+](=O)[O-])cc3c1CC(=O)N2 | cell-free assay |  |  | 0.5 µM | remaining signal | 94.3%
CN(C)c1ncnc(-c2ccc3nc(Nc4cc(CN5CCN(C(=O)CC(F)(F)F)CC5)ccn4)[nH]c3c2)c1Cl | cell-free assay |  | competition with immobilised ligand | 1 µM | remaining binding | 96%
CNc1cccc2cc(C(=O)Nc3ccc(C(=O)O)cc3)c(=O)[nH]c12 | enzyme activity | inhibitor |  | 10 µM | inhibition | 20%
Cc1cnc(NC2CCOCC2)nc1-n1cnc(C(=O)NC(CN)c2cc(F)cc(Cl)c2)c1 (stereo not drawn) | enzyme activity | inhibitor | radiometric | 1 µM | remaining activity | 114%
COc1cc2ncnc(Nc3ccc(Oc4ccccc4)c(C)c3C)c2cc1OC | enzyme activity | inhibitor |  | 1 µM | inhibition | -1%

Structure (SMILES) | read-out | action | technique | concentration | endpoint | result
CNC(=O)c1cc(Oc2ccc(NC(=O)Nc3ccc(Cl)c(C(F)(F)F)c3)cc2)ccn1 | enzyme activity | inhibitor |  | 10 µM | inhibition | 66%
Cn1cnc(Br)c1C1=CN(c2ncnc3[nH]cnc23)CCS1 | enzyme activity | inhibitor | radiometric | 2 µM | inhibition | 15.2%
Cc1ccc(Nc2nccc(N(C)c3ccc4c(C)n(C)nc4c3)n2)cc1S(N)(=O)=O | enzyme activity | inhibitor |  | 0.3 µM | inhibition | -3%
Oc1cccc(-c2nc(N3CCOCC3)c3oc4ncccc4c3n2)c1 | enzyme activity | inhibitor |  | 10 µM | remaining activity | 77%
C=CC(=O)Nc1cc(Nc2nccc(Nc3cc(Cl)c(F)cc3C(C)(C)O)n2)c(OC)cc1N1CC[C@@H](N(C)C)C1 | enzyme activity | inhibitor |  | 1 µM | inhibition | 19%
FC(F)(F)Oc1cccc(-c2cnc3ccc(-c4ccncc4)nn23)c1 | enzyme activity | inhibitor | radiometric | 1 µM | activity vs control | 85%
C[C@H](c1ccc(F)cc1)N(Cc1cccc(C(=O)O)c1)C(=O)c1cnc2ccccc2c1 | cell-free assay |  | competition with immobilised ligand | 1 µM | remaining binding | 96%
Nc1ncnc2occ(-c3ccc(NC(=O)Nc4cc(C(F)(F)F)ccc4F)cc3)c12 | cell-free assay | inhibitor |  | 20 µM | remaining signal | 58%
CO[C@@H](C)c1c(Nc2ccc([C@H](N(C)C(=O)C3CCS(=O)(=O)CC3)C(F)(F)F)cc2)cnc2cc(Cl)nn12 | cell-free assay |  | competition with immobilised ligand | 1 µM | remaining binding | 100%
Nc1nc(NC2CCCCC2)sc1C(=O)c1ccccc1 | enzyme activity | inhibitor |  | 10 µM | remaining activity | 96%
O=C(Nc1cnn(-c2csc(C(=O)NC3COC3)c2)c1)Nc1c(F)cccc1Cl | enzyme activity | inhibitor |  | 5 µM | remaining activity | 99.7%
O=C1Nc2ccc(Cl)cc2C1=Cc1cc(Cl)c(O)c(Cl)c1 | cell-free assay |  |  | 0.5 µM | remaining signal | 92.4%
CN([C@@H]1CCc2c(CC(=O)O)c3cc(S(C)(=O)=O)ccc3n2C1)S(=O)(=O)c1ccc(F)cc1 | cell-free assay |  | competition with immobilised ligand | 1 µM | remaining binding | 100%
Nc1nc(Nc2ccccc2)sc1C(=O)c1c(F)cccc1F | enzyme activity | inhibitor |  | 10 µM | remaining activity | 63%
COc1cc(Nc2cnc(C#N)c(O[C@H](C)CN(C)C)n2)ncc1-c1cnn(C)c1 | enzyme activity | inhibitor | radiometric | 10 µM | remaining activity | 97%
Cc1ccc(NC(=O)c2ccc(C)c(C(F)(F)F)c2)cc1C#Cc1nn(C2CCC(O)CC2)c2ncnc(N)c12 (stereo not drawn) | cell-free assay |  |  | 10 µM | remaining signal | 77%
